The source of these data is ChEMBL document CHEMBL1136911, “6,7-Dihydro-5H-pyrrolo[1,2-a] imidazoles as potent and selective alpha1A adrenoceptor partial agonists” (Bioorg Med Chem Lett, 2009).

SMILES strings stand for the structures.

In series [1] the target is T1, Alpha-1B adrenergic receptor (Homo sapiens, UniProt P35368).
T1 sequence (P35368 whole entry): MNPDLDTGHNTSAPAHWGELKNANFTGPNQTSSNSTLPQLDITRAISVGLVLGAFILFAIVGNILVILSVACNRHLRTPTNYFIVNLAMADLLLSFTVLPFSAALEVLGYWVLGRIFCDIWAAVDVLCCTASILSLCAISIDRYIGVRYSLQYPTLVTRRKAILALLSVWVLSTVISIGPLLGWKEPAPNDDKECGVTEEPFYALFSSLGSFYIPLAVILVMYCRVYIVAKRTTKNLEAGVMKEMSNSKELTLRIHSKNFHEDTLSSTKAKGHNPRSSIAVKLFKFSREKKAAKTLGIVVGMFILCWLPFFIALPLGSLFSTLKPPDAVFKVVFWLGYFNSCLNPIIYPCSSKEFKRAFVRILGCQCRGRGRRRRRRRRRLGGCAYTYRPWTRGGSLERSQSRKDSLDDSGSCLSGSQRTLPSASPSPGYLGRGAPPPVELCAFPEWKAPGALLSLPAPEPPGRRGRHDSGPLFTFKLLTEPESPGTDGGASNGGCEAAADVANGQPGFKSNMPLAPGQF
Description: Agonist activity at human adrenergic Alpha-1B receptor expressed in CHO cells assessed as calcium mobilization by FLIPR. It is filed as functional, cell-based. The method in brief:
(§1)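 Human alpha1B (clone 11) or alpha1D (clone 23) receptor stably expressed in Chinese hamster ovary cells; receptor activation read as Gq-coupled calcium mobilisation with a calcium-sensitive fluorescent dye on FLIPR. Eleven-point concentration-response curves; Emax given as percent of the response to 10 µM phenylephrine. Values are geometric means of at least two experiments.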
For orientation: A change in cytosolic calcium serves as a functional read-out for many receptors and channels.

A short description of series [2]: (§2) Apparent permeability from apical to basolateral side of MDCK cells expressing MDR1. The class given is ADME, cell-based, Canis lupus familiaris. Particulars: dog, MDCK-MDR1; call rule not given here. In outline: (§3)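 MDCK cells expressing P-glycoprotein (mdr-1); transcellular flux measured at 10 µM substrate in the apical-to-basolateral and basolateral-to-apical directions, reported as Papp ×10^-6 cm s^-1.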

The target in series [3] is T2, Alpha-1D adrenergic receptor (Homo sapiens, UniProt P25100).
T2 sequence (P25100 whole entry): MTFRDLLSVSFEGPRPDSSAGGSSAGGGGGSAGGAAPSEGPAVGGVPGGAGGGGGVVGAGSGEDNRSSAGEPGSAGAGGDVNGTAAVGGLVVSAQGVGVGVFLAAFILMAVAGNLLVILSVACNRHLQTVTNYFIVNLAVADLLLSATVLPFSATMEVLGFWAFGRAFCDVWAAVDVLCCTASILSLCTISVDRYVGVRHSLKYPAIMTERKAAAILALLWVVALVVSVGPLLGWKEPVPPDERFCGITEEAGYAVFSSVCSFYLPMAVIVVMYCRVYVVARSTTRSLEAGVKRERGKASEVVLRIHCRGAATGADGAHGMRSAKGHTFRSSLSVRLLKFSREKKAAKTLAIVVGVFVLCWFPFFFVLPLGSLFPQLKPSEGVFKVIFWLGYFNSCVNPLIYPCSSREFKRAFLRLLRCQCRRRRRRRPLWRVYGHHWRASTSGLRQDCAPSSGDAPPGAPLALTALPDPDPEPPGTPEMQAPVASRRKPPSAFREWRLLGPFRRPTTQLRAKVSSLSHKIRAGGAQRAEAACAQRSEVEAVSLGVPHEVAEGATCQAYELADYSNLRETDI
Briefly: Agonist activity at human adrenergic Alpha-1D receptor expressed in CHO cells assessed as calcium mobilization by FLIPR. It is filed as functional, cell-based. In outline:
as §1

Series [4] addresses T3, Alpha-1A adrenergic receptor (Homo sapiens, UniProt P35348).
T3 sequence (P35348 whole entry): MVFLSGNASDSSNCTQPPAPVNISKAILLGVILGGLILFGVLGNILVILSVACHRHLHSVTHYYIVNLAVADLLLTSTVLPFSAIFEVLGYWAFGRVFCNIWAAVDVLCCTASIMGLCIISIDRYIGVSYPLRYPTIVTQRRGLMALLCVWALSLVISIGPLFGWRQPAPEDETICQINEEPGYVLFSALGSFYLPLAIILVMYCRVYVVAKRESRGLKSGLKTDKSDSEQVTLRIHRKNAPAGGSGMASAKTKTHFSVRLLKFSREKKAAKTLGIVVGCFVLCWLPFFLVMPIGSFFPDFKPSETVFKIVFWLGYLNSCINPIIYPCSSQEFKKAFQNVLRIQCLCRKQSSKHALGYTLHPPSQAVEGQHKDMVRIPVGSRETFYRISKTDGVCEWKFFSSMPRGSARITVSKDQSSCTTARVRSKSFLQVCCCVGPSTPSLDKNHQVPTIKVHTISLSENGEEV
Description: Agonist activity at human adrenergic alpha1A receptor expressed in CHO cells assessed as calcium mobilization by FLIPR. The class given is functional, cell-based.

Series [5] concerns the target T4, Alpha-1D adrenergic receptor (Homo sapiens) (UniProt P25100).
T4 sequence (whole entry): T2 sequence (P25100 whole entry)
Briefly: Agonist activity at human adrenergic Alpha-1D receptor expressed in CHO cells assessed as calcium mobilization by FLIPR relative to 10 uM phenylephrine. It is filed as functional, cell-based. The method in brief:
(§4)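 Human α1B (clone 11) and α1D (clone 23) receptors each expressed in Chinese hamster ovary cells. Gq-coupled receptor activation read as intracellular calcium rise with a calcium-sensitive fluorescent dye on FLIPr. Eleven-point concentration-response curves; Emax expressed as percent of the 10 µM phenylephrine response. Values are geometric means of at least two experiments.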

The target in series [6] is T5, Alpha-1B adrenergic receptor (Homo sapiens) (UniProt P35368).
T5 sequence (whole entry): T1 sequence (P35368 whole entry)
Description: Agonist activity at human adrenergic Alpha-1B receptor expressed in CHO cells assessed as calcium mobilization by FLIPR relative to 10 uM phenylephrine. It is filed as functional, cell-based. The method in brief:
as §4

Series [7] has as its target T6, Alpha-2A adrenergic receptor (Homo sapiens, UniProt P08913).
T6 sequence (P08913 whole entry): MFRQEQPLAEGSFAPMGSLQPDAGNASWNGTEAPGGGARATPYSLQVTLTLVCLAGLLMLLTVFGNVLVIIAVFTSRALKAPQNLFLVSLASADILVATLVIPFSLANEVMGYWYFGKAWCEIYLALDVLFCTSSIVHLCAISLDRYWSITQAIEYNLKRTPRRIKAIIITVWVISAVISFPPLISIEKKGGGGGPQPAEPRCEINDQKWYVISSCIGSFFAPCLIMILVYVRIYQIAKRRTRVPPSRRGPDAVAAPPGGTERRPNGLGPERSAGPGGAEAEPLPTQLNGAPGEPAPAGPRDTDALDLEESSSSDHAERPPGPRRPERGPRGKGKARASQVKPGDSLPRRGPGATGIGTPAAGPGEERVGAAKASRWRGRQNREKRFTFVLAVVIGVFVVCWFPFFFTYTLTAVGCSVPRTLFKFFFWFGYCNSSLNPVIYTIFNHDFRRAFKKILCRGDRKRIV
Description: Inhibition of adrenergic alpha2A receptor.

Series [8] is described as follows: Lipophilicity, log D at pH 7.4. Particulars: buffer.
Series [9] in a line: Intrinsic clearance in human liver microsomes. It is filed as ADME, Microsome. On the technique in general: Liver microsomes are vesicles of endoplasmic reticulum, rich in cytochrome P450 enzymes.
Series [10] can be described thus: (§5) Apparent permeability from basolateral to apical side of MDCK cells expressing MDR1. It is filed as ADME, cell-based, Canis lupus familiaris. Particulars: dog, MDCK-MDR1. The method in brief: as §3
The target of another series is CYP2C9 (Homo sapiens, UniProt P11712). Description: Inhibition of CYP2C9 at 3 uM. The class given is ADME.
The target in a further series is CYP3A4 (Homo sapiens, UniProt P08684). Briefly: Inhibition of CYP3A4 at 3 uM. It is filed as ADME.
In series [11] the target is Voltage-gated inwardly rectifying potassium channel KCNH2 (Homo sapiens, UniProt Q12809). Description: Inhibition of human ERG up to 22 uM.
The next series deals with T7, CYP1A2 (Homo sapiens, UniProt P05177).
T7 sequence (P05177 whole entry): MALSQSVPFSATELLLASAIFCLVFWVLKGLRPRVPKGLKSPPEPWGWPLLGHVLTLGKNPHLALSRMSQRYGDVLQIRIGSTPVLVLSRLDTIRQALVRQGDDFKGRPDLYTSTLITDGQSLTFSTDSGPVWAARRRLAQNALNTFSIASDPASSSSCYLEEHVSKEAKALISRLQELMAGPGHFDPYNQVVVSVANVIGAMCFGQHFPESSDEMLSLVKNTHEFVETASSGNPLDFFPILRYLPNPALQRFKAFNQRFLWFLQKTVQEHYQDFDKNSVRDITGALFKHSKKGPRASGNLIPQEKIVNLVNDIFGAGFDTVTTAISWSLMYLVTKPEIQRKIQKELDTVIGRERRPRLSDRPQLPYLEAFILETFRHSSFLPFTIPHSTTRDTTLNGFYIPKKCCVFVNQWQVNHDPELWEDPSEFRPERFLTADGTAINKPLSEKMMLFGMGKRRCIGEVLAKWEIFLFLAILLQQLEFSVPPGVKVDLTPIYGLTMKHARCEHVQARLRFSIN
Description: Inhibition of CYP1A2 at 3 uM. It is filed as ADME.

The target in a further series is CYP2D6 (Homo sapiens, UniProt P10635). Description: Inhibition of CYP2D6 at 3 uM. The class given is ADME.
Series [12] has as its system MDCK. The series is described as §2. The class given is ADME, cell-based, Canis lupus familiaris. Particulars: dog, mdck. In outline: as §3
Series [13] has as its system MDCK. The series is described as §5. The settings on record: dog, mdck. The class given is ADME, cell-based, Canis lupus familiaris. The method in brief:
as §3

Sequence of Voltage-gated inwardly rectifying potassium channel KCNH2 (Q12809 whole entry): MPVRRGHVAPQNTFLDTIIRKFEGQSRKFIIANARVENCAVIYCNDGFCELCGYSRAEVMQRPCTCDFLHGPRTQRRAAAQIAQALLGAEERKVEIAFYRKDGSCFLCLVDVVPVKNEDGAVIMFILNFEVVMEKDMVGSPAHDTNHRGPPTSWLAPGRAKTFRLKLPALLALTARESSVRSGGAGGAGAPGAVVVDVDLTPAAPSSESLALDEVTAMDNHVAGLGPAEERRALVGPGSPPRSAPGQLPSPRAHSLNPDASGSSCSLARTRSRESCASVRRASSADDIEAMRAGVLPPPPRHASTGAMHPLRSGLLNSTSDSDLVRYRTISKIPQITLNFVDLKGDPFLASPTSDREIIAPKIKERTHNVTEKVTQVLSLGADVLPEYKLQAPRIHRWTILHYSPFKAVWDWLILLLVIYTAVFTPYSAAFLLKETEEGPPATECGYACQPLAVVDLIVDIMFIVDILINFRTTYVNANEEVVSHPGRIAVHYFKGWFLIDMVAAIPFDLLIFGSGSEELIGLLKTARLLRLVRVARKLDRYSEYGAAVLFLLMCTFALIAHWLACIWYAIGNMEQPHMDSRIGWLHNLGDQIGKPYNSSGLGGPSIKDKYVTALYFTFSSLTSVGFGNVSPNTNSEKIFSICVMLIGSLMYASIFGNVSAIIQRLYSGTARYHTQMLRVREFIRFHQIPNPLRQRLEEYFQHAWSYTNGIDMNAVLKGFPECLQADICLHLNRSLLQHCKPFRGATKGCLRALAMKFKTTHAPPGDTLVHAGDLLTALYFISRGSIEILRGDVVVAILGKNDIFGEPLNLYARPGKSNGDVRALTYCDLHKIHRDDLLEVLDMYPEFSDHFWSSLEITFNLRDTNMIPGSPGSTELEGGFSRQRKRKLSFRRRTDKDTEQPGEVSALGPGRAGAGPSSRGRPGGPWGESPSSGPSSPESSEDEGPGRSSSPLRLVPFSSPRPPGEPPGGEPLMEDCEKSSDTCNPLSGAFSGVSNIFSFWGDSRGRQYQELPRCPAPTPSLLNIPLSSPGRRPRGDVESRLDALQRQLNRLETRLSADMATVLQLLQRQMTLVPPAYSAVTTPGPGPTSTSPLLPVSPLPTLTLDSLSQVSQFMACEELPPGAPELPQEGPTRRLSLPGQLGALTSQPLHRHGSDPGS
Sequence of CYP2C9 (P11712 whole entry): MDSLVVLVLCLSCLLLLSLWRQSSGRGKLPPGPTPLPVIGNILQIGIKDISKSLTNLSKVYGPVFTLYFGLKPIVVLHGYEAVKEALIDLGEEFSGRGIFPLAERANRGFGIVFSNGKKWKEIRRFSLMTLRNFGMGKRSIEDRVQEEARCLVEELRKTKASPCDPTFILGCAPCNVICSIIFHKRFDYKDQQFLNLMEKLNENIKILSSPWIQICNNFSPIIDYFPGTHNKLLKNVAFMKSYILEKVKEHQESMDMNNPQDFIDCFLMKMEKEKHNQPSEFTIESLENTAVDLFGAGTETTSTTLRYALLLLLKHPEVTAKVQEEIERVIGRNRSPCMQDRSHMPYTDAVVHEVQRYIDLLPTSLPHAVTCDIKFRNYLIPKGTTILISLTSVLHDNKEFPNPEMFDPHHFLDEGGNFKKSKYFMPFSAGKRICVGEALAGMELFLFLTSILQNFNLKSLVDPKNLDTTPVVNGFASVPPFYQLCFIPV
Sequence of CYP2D6 (P10635 whole entry): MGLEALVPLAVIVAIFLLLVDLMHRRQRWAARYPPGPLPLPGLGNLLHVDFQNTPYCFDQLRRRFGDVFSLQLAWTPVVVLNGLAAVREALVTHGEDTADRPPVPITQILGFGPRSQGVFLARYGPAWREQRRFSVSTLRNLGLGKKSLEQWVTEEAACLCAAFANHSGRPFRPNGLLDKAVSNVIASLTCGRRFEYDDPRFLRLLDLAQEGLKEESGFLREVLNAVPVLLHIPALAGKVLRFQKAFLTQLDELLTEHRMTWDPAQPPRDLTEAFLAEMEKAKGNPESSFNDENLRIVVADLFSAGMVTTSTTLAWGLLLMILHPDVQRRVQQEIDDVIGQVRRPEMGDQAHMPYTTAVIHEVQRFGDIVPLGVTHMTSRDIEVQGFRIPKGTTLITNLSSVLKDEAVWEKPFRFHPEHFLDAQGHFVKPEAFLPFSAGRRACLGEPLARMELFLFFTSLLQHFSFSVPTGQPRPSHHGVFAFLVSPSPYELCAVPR
Sequence of CYP3A4 (P08684 whole entry): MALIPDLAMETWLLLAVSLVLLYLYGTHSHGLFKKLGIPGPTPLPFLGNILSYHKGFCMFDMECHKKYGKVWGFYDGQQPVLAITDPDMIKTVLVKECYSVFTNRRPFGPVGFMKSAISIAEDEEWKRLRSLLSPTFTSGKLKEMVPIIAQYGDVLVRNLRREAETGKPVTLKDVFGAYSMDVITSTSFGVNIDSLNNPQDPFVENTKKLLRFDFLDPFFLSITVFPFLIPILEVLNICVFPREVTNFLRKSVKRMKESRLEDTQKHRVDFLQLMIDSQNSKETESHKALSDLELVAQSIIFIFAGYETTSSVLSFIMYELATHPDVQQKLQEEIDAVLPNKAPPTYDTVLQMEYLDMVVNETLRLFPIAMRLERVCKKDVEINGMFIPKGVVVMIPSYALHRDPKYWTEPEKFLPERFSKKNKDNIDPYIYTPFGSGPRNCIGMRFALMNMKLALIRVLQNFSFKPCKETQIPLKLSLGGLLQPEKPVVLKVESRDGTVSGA

A word on the EC50: it is the concentration that produces a half-maximal response. Broadly, the Papp A→B is the apparent permeability from the apical to the basolateral side of a cell layer. The term Emax denotes the greatest response seen or fitted, relative to the assay's reference. The Ki is the dissociation constant of the complex between target and ligand, obtained from inhibition or displacement. The term logD denotes lipophilicity at a set pH, counting ionised and neutral species. Higher therefore signals a more lipophilic compound. The microsomal CLint is the rate of metabolic loss divided by the concentration. Read a high microsomal CLint as rapid turnover. The term Papp B→A denotes how fast a substance crosses the layer from the basolateral side. For `c1cncc(-c2ccccc2[C@@H]2Cc3nccn3C2)c1`, the EC50 was determined as 0.76 µM in series [1], 0.119 µM in [3] and 0.001 µM in series [4]. Also, the Papp A→B in series [2] was found to be 440 nm/s. The Emax turned out to be 71% in series [5] and 54% in series [6]. For the same molecule, the affinity in [7], expressed as Ki, was 0.991 µM. In [8], this molecule displayed a logD of 2.1. The same molecule returned a microsomal CLint in series [9] of 8 µL/min/mg. In series [10], the Papp B→A stood at 470 nm/s.

The inhibition is the drop in the measured response relative to a control, in per cent. Lower therefore signals a weak effect. Consider `Fc1ccc(-c2cncnc2)c(C2Cc3nccn3C2)c1` (centres undefined), for which the values for the EC50 in series [1], in series [3] and in series [4] were over 10 µM, over 2.6 µM and 0.001 µM, respectively. Further, the Papp A→B in series [2] is 340 nm/s. Also, the inhibition at 3 µM against CYP2C9, on CYP3A4, against CYP1A2 and at CYP2D6 was under 10% in each case. For the same molecule, the “inhibition (INH)” value in [11] was “Not Active”. In addition, the Ki in [7] was over 2.78 µM. Also, the logD in series [8] is 1.3. In [9], this molecule had a microsomal CLint of under 8 µL/min/mg. Moreover, in series [10], the Papp B→A came to 390 nm/s.

As usually defined, the Papp is a coefficient for how fast a substance crosses the barrier. On to `COCc1c(Cl)ccc2c1CC[C@H]2c1ncc[nH]1`, for which the values for the EC50 in series [1] and in [3] were over 10 µM and over 7 µM, respectively. For the same molecule, the Papp in the series with MDCK [12] came to 400 nm/s; with MDCK [13] it was 360 nm/s. Besides, the Ki in [7] was over 1.7 µM. Also, in [8], the logD is 2.6.
